We go through seven compounds from ChEMBL document CHEMBL1828502, “Quinolinyl and quinolinyl N-oxide chalcones: synthesis, antifungal and cytotoxic activities” (Eur J Med Chem, 2011).

SMILES strings stand for the structures. ≈ marks a conversion by molar mass, not a printed value.

One assay relates to Jurkat. In words: Anticancer activity against human Jurkat cells after 48 hrs by MTT assay. Type of assay: functional, cell-based. In a few lines: (§1)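 HL60 and Jurkat leukemia lines plated at 50,000 and 100,000 cells/well respectively and pre-incubated 24 h at 37 °C, 5% CO2. Compounds dissolved in DMSO and tested over a concentration range of […] for 48 h. Viability read by MTT reduction (4 h), formazan dissolved in acidic isopropanol, OD 590 nm. Values normalized to 0.05% DMSO control; IC50 taken graphically from dose-effect curves. Triplicate, three separate days.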

A further assay concerns MCF7. The assay can be described thus: Anticancer activity against human MCF7 cells after 48 hrs by sulforhodamine B assay. The format is functional, cell-based. An outline of the steps: (§2)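 Solid tumour lines from NCI (NCI colorimetric protocol), seeded and pre-incubated 24 h at 37 °C, 5% CO2, then exposed to compounds for 48 h. Proteins fixed with trichloroacetic acid, stained with sulforhodamine B, dye dissolved in 10 mM Tris, absorbance at 515 nm compared against initial-density control wells. IC50 from dose-response curves built with 1:2 serial dilutions; duplicate, repeated at least three times.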
Background: In SRB staining, fixed cells bind dye roughly in proportion to their protein.

For assay [1], the system named is Candida tropicalis. In words: Antifungal activity against Candida tropicalis by two fold serial dilution method. The format is functional. In a few lines:
(§3)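 Broth microdilution MIC following CLSI M27-A2 with twofold serial dilutions; strains ATCC 18804 (C. albicans), ATCC 22019 (C. parapsilosis), ATCC 750 (C. tropicalis), ATCC 32608 (C. gattii), kept on Sabouraud dextrose agar at 4 °C. Amphotericin B and trimethoprim/sulfamethoxazole served as positive controls.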

A further assay deals with HL-60. In words: Anticancer activity against human HL60 cells after 48 hrs by MTT assay. The format is functional, cell-based. An outline of the steps:
as §1

The test system of assay [2] is Cryptococcus gattii species complex. In words: Antifungal activity against Cryptococcus gattii by two fold serial dilution method after 3 days by broth microdilution method in presence of 1 M osmotic stabilizer sorbitol. The format is functional, Cryptococcus bacillisporus. The following applies: 72 h. (Dilution methods test growth across graded concentrations, often in twofold steps.)

Assay [3] deals with Paracoccidioides brasiliensis. The assay can be described thus: Antifungal activity against Paracoccidioides brasiliensis Pb18 after 10 days by broth microdilution method in presence of 1 M osmotic stabilizer sorbitol. The format is functional. As to conditions: 240 h; call rule not given here.
In assay [4] the test system is Candida tropicalis. The assay can be described thus: Antifungal activity against Candida tropicalis after 2 days by broth microdilution method in presence of 1 M osmotic stabilizer sorbitol. Type of assay: functional. As to conditions: 48 h.
In another assay the test system is UACC-62. In words: Anticancer activity against human UACC62 cells after 48 hrs by sulforhodamine B assay. The format is functional, cell-based. An outline of the steps: as §2
The subject of another assay is TK-10. The assay can be described thus: Anticancer activity against human TK10 cells after 48 hrs by sulforhodamine B assay. The format is functional, cell-based. An outline of the steps:
as §2

In assay [5] the test system is Paracoccidioides brasiliensis. In words: Antifungal activity against Paracoccidioides brasiliensis Pb18 by serial dilution method. Type of assay: functional.
Another assay has as its system Candida parapsilosis. The assay can be described thus: Antifungal activity against Candida parapsilosis by two fold serial dilution method. Type of assay: functional. As to conditions: Lodderomyces parapsilosis. In a few lines:
as §3

A further assay has as its system Candida albicans. In words: Antifungal activity against Candida albicans by two fold serial dilution method. The format is functional. In a few lines: as §3
For assay [6], the system named is Cryptococcus gattii species complex. The assay can be described thus: Antifungal activity against Cryptococcus gattii by two fold serial dilution method. The format is functional, Cryptococcus bacillisporus. An outline of the steps: as §3
Setting [7] is: Homo sapiens, Jurkat, 48 h, read-out: IC50.
Setting [8] is: Homo sapiens, HL-60, 48 h, read-out: IC50.
The mark [9] stands for this setting: Homo sapiens, MCF7, 48 h, read-out: IC50.
The mark [10] stands for this setting: Homo sapiens, UACC-62, 48 h, read-out: IC50.
The mark [11] stands for this setting: Homo sapiens, TK-10, 48 h, read-out: IC50.

A word on the IC50: it is the concentration needed to halve the response being measured. What is called MIC is the least concentration at which growth counts as inhibited. As for `COc1ccc(C(=O)/C=C/c2ccc3c(ccc[n+]3C)c2)cc1.[I-]`, the IC50 with Jurkat (setting [7]) is 11.9 µg/mL; in the assay on MCF7 (mcf7) it was “Not Active”; with HL-60 (setting [8]), 25.2 µg/mL; in the assay on UACC-62 (uacc-62), “Not Active”; with TK-10 (tk-10), “Not Active”. Also, the minimum inhibitory concentration (MIC) is 62.5 µg/mL with Candida tropicalis [1]; 62.5 µg/mL in [2]; more than 31.2 µg/mL in [3]; more than 31.2 µg/mL in the assay with Candida tropicalis [4]; 125 µg/mL in [5]; 125 µg/mL in the assay on Candida parapsilosis. Besides, the MIC against Candida albicans was found to be 62.5 µg/mL; in [6] it was 31.2 µg/mL.
Regarding `O=C(/C=C/c1ccc2c(ccc[n+]2[O-])c1)c1ccc(F)cc1`, the IC50 with Jurkat (setting [7]) was 71.9 µg/mL (≈ 245 µM); in the assay on MCF7 (setting [9]), 4.3 µg/mL (≈ 14.7 µM); in the assay with HL-60 (hl-60), “Not Active”; in the assay with UACC-62 (setting [10]), 2.75 µg/mL (≈ 9.38 µM); in the assay on TK-10 (setting [11]), 0.19 µg/mL (≈ 0.648 µM). Also, the MIC is more than 500 µg/mL in the assay with Candida tropicalis [1]; more than 31.2 µg/mL in assay [2]; 1.9 µg/mL in [3]; more than 31.2 µg/mL in the assay on Candida tropicalis [4]; 1.9 µg/mL (≈ 6.48 µM) in [5]; more than 500 µg/mL against Candida parapsilosis. In addition, the minimal inhibitory concentration (MIC) in the assay on Candida albicans is more than 500 µg/mL; in assay [6], 62.5 µg/mL (≈ 213 µM).
As to `O=C(/C=C/c1ccc2c(ccc[n+]2[O-])c1)c1ccc(Cl)cc1`, the IC50 in the assay on Jurkat (setting [7]) worked out at 4.9 µg/mL (≈ 15.8 µM); in the assay on MCF7 (setting [9]) it was 6.6 µg/mL (≈ 21.3 µM); in the assay on HL-60 (setting [8]), 33.8 µg/mL (≈ 109 µM); in the assay on UACC-62 (setting [10]), 4.9 µg/mL (≈ 15.8 µM); in the assay with TK-10 (setting [11]), 1.7 µg/mL (≈ 5.49 µM). The MIC in the assay with Candida tropicalis [1] was more than 500 µg/mL; in [2], more than 31.2 µg/mL; in assay [3], 15.6 µg/mL; in the assay with Candida tropicalis [4], more than 31.2 µg/mL; in assay [5], 15.5 µg/mL (≈ 50 µM); with Candida parapsilosis, more than 500 µg/mL. In addition, the MIC against Candida albicans is more than 500 µg/mL; in [6], 250 µg/mL (≈ 807 µM).
Regarding `Cc1ccc(C(=O)/C=C/c2ccc3c(ccc[n+]3C)c2)cc1.[I-]`, the IC50 entry in the assay with Jurkat (jurkat), in the assay with MCF7 (mcf7), in the assay on HL-60 (hl-60), in the assay with UACC-62 (uacc-62) and in the assay on TK-10 (tk-10) was “Not Active” each time. Besides, the MIC in the assay on Candida tropicalis [1] was 15.6 µg/mL; in assay [2], 15.5 µg/mL; in assay [3], more than 31.2 µg/mL; in the assay with Candida tropicalis [4] it was 62.5 µg/mL; in assay [5], 62.5 µg/mL; against Candida parapsilosis, more than 500 µg/mL. Further, the MIC in the assay on Candida albicans stood at 125 µg/mL; in [6], 7.8 µg/mL.
On to `C[n+]1cccc2cc(/C=C/C(=O)c3ccc([N+](=O)[O-])cc3)ccc21.[I-]`, for which the half-maximal inhibitory concentration (IC50) entry in the assay with Jurkat (jurkat), in the assay on MCF7 (mcf7), in the assay on HL-60 (hl-60), in the assay on UACC-62 (uacc-62) and in the assay with TK-10 (tk-10) was “Not Active” in each case. The MIC against Candida tropicalis [1] was 250 µg/mL; in assay [2], 62.5 µg/mL; in [3], more than 31.2 µg/mL; in the assay on Candida tropicalis [4], more than 31.2 µg/mL; in assay [5] it was 250 µg/mL; in the assay on Candida parapsilosis, more than 500 µg/mL. Moreover, the results for the MIC (in the assay with Candida albicans; in assay [6]) were more than 500 µg/mL and 31.2 µg/mL, respectively.
As to `C[n+]1cccc2cc(/C=C/C(=O)c3ccc(Br)cc3)ccc21.[I-]`, the IC50 in the assay with Jurkat (setting [7]) was 7.3 µg/mL; in the assay on MCF7 (mcf7), “Not Active”; in the assay with HL-60 (hl-60), “Not Active”; in the assay with UACC-62 (uacc-62), “Not Active”; with TK-10 (tk-10), “Not Active”. The MIC against Candida tropicalis [1] is 15.6 µg/mL; in [2], 7.8 µg/mL; in assay [3] it was 31.2 µg/mL; in the assay on Candida tropicalis [4], 15.6 µg/mL; in assay [5] it was 31.2 µg/mL; with Candida parapsilosis it was 125 µg/mL. In addition, the figures for the MIC (in the assay on Candida albicans; in assay [6]) were 250 µg/mL and 7.8 µg/mL, respectively.
For `C[n+]1cccc2cc(/C=C/C(=O)c3ccc(Cl)cc3)ccc21.[I-]`, the IC50 in the assay with Jurkat (setting [7]) is 4.9 µg/mL; with MCF7 (mcf7), “Not Active”; in the assay on HL-60 (setting [8]), 9.9 µg/mL; with UACC-62 (uacc-62), “Not Active”; in the assay with TK-10 (tk-10), “Not Active”. The MIC in the assay on Candida tropicalis [1] was 31.2 µg/mL; in assay [2], 15.6 µg/mL; in [3], more than 31.2 µg/mL; with Candida tropicalis [4], 31.2 µg/mL; in assay [5], 125 µg/mL; with Candida parapsilosis, more than 500 µg/mL. Moreover, the MIC against Candida albicans was found to be 500 µg/mL; in assay [6], 15.6 µg/mL.
